The text below walks through data of ChEMBL document CHEMBL1147825, “2H-benzimidazole 1,3-dioxide derivatives: a new family of water-soluble anti-trypanosomatid agents” (J Med Chem, 2006).

Each structure is given as a SMILES string. The source made the active and inactive calls. No cut-off for these calls is given here. Some results are limits rather than exact numbers.

Assay [1] concerns Trypanosoma cruzi. Description: Antitrypanosomatid activity against Trypanosoma cruzi Tulahuen 2 epimastigote form at 25 uM. The class given is functional. As to conditions: read-out: GI. Put shortly:
(§1)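 Tulahuen 2 epimastigotes in BHI-tryptose plus 5% FCS at 28°C, inoculated at 1×10^6 cells/mL with compound (25 or 100 µM) from DMSO stock, final DMSO ≤0.4%. Growth over 5 days followed by A600; %GI computed from day-0 and day-5 absorbances of treated vs compound-free control cultures; mean of three experiments.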

The test system of assay [2] is Trypanosoma cruzi. The assay is described as follows: Trypanocidal activity against Trypanosoma cruzi CL Brener trypomastigote form in mouse blood at 250 ug/mL. Type of assay: functional. Put shortly: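 Trypomastigotes taken from infected mouse blood; compound in DMSO diluted with PBS to 250 µg/mL, mixed with blood containing 10^6 parasites at 90/10 ratio, incubated 24 h at 4°C. Parasites counted by the Brener method under microscope; gentian violet positive and PBS negative controls.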

Assay [3] concerns Trypanosoma cruzi. The assay is described as follows: Antitrypanosomatid activity against Trypanosoma cruzi CL Brener epimastigote form. Type of assay: functional, organism-based. The essentials: (§2)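 Epimastigotes grown at 28°C in BHI-tryptose with 5% fetal calf serum; 5-day stationary-phase cells inoculated at 1×10^6 cells/mL with compound added from DMSO stock (final DMSO ≤0.4%; control contains 0.4% DMSO). Growth followed by A600; at day 5 absorbance related to control across increasing concentrations; IC50 taken as concentration reducing absorbance ratio to 50%.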

The subject of assay [4] is Trypanosoma cruzi. The assay is described as follows: Antitrypanosomatid activity against Trypanosoma cruzi Tulahuen 2 epimastigote form. The class given is functional, organism-based. The essentials: as §2
Assay [5] concerns Leishmania amazonensis. Description: Leishmanicidal activity against Leishmania amazonensis promastigote form at 100 ug/mL. Type of assay: functional. Put shortly:
(§3)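 Promastigotes grown at 28°C in Schneider's medium with 20% FCS, seeded at 10^7 parasites/mL; compound dissolved in minimal DMSO or Tween 80 and diluted in Schneider's medium to a final 100 µg/mL. After 72 h at 28°C, parasites examined by inverted microscopy and compared with compound-free control.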

In assay [6] the test system is Trypanosoma cruzi. The assay is described as follows: Antitrypanosomatid activity against Trypanosoma cruzi Tulahuen 2 epimastigote form at 100 uM. The class given is functional. To be noted: read-out: GI. The essentials: as §1
Assay [7] deals with Leishmania infantum. The assay is described as follows: Leishmanicidal activity against Leishmania infantum promastigote form at 100 ug/mL. The class given is functional. Put shortly:
as §3

In assay [8] the test system is Leishmania braziliensis. The assay is described as follows: Leishmanicidal activity against Leishmania braziliensis promastigote form at 100 ug/mL. The class given is functional. Put shortly:
as §3

For assay [9], the system named is Trypanosoma cruzi. Description: Antitrypanosomatid activity against Trypanosoma cruzi Y epimastigote form. The class given is functional, organism-based. Put shortly:
as §2

The subject of assay [10] is J774. Description: Cytotoxicity against mouse J774 macrophage at 40 uM. The class given is functional. Put shortly: (§4)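 J774 macrophages in RPMI 1640 with 20% heat-inactivated FCS, attached 24 h at 37°C in 5% CO2, then exposed to compound for 48 h. Washed, MTT 0.4 mg/mL 60 min at 37°C, formazan dissolved in DMSO, OD595 read. Each concentration in triplicate with six growth controls; %cytotoxicity corrected for compound-in-medium and medium-only blanks.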

Assay [11] relates to J774. Description: Cytotoxicity against mouse J774 macrophage at 400 uM. The class given is functional. Put shortly:
as §4

Assay [12] concerns J774. The assay is described as follows: Cytotoxicity against mouse J774 macrophage at 4 uM. The class given is functional, cell-based. The essentials: as §4
Assay [13] relates to Trypanosoma cruzi. The assay is described as follows: Activity against Trypanosoma cruzi in BALB/c mouse at 30 mg/kg/day after 60 days. Type of assay: functional, organism-based. Put shortly: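 Male BALB/c mice (30 days old, 25-30 g) infected i.p. with 10^3 blood trypomastigotes; oral dosing began 10 days post-infection, 30 mg/kg/day as aqueous PBS solution for 10 days; groups of eight, PBS control group of 10. Mortality recorded daily, parasitemia weekly; anti-T. cruzi antibodies measured serologically (absorbance) at 30 and 60 days post-infection, groups compared by Wilcoxon test.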

By IC50 is commonly meant the concentration that inhibits the measured activity by half.

In the case of `CCCCCCNC(=O)N/N=C/c1ccc2c(c1)=[N+]([O-])C(C)(C)[N+]=2[O-]`, the inhibition of growth at 25 µM in [1] was 69%.
For `CCCCOC(=O)c1[nH]c2ccc([N+](=O)[O-])cc2[n+]1[O-]`, in [2], the Activity is given as 0%.
On to `O=C(Cn1ccnc1[N+](=O)[O-])NCc1ccccc1` [BENZNIDAZOLE], for which the inhibition of growth at 25 µM in assay [1] is 92%. The IC50 worked out at 3.4 µM in [3] and 8.5 µM in [4].
For the compound `COc1ccc2c(c1)[n+]([O-])c(C)n2O`, the outcome in assay [5], in [7] and in [8] was inactive. In assay [6], the inhibition of growth at 100 µM is 24%. For the same compound, the inhibition of growth at 25 µM in [1] worked out at 0%. Besides, the Activity in [2] is reported as 23%.
For the compound `O=[N+]([O-])c1ccc2c(c1)[n+]([O-])c1n2CCCC1`, the inhibition of growth at 25 µM in assay [1] was found to be 0%.
For `CCOC(=O)COn1c(C)[n+]([O-])c2cc(/C=C/c3ccccc3)ccc21`, the inhibition of growth at 100 µM in assay [6] was 11%. Moreover, the inhibition of growth at 25 µM in [1] amounted to 8%.
In the case of `O=[N+]([O-])c1ccc2c(c1)[n+]([O-])c1n2CCC1`, the inhibition of growth at 25 µM in [1] was found to be 0%.
For `Cc1n(O)c2ccc(/C=C/c3ccccc3)cc2[n+]1[O-]`, the inhibition of growth at 100 µM in assay [6] is 15%. For the same compound, in assay [1], the inhibition of growth at 25 µM is 19%.
`O=[N+]([O-])c1ccc2c(c1)[n+]([O-])c1n2CCOC1`: the inhibition of growth at 25 µM in assay [1] was determined as 0%.
Regarding `COc1ccc2c(c1)=[N+]([O-])C(C)(C)[N+]=2[O-]`, the Activity in assay [5] is 70%; in assay [8], 70%; in assay [2] it was 34%; in assay [10], below 50%; in assay [11] it was “Toxic”. Also, the IC50 was determined as 17 µM in assay [9], 25 µM in assay [3] and 28.5 µM in [4]. Besides, the inhibition of growth at 25 µM in assay [1] was 52%. Besides, the outcome in assay [7] was inactive.
On to `CC1(C)[N+]([O-])=c2ccc(Br)cc2=[N+]1[O-]`, for which the IC50 in [9] stood at 13.8 µM; in assay [3] it was 12 µM; in [4], 8.3 µM. For the same compound, the inhibition of growth at 25 µM in assay [1] was found to be 77%. For the same compound, the Activity was below 50% in assay [10] and “Toxic” in assay [11].
For `CCOC(=O)c1ccc2[nH]c(C(=O)OCC)[n+]([O-])c2c1`, the outcome in assay [5], in [7] and in [8] was inactive. This compound also displayed an Activity in assay [2] of 50%.
`CCOC(=O)c1[nH]c2ccc([N+](=O)[O-])cc2[n+]1[O-]`: the outcome in [5], in assay [7] and in assay [8] was inactive. Besides, the Activity in [2] turned out to be 0%.
As for `O=[N+]([O-])c1ccc2c(c1)[n+]([O-])c1n2CCSC1`, in assay [1], the inhibition of growth at 25 µM came to 0%.
Consider `CCCCCOn1c(C)[n+]([O-])c2ccccc21`, for which the inhibition of growth at 100 µM in assay [6] was found to be 57%. In addition, in assay [1], the inhibition of growth at 25 µM was determined as 0%.
For the compound `N=C(N)c1ccc(OCCCCCOc2ccc(C(=N)N)cc2)cc1` [PENTAMIDINE], the Activity in assay [5], in [7] and in assay [8] was 100% each time.
As for `CC1(C)[N+]([O-])=c2ccc(/C=C/c3ccccc3)cc2=[N+]1[O-]`, the IC50 is 5 µM in assay [9], 6 µM in assay [3] and 3.4 µM in assay [4]. Moreover, the inhibition of growth at 25 µM in [1] amounted to 100%. Besides, the Activity was below 50% in assay [10] and “Toxic” in assay [11].
Take `CC1(C)[N+]([O-])=c2ccc(/C=N/O)cc2=[N+]1[O-]`: the Activity in assay [5] is 100%; in [12] it was “Not toxic”; in assay [7], 100%; in assay [8] it was 100%; in assay [2], 21%; in assay [10] it was “Not toxic”. In addition, in [11], the Activity result is “Not toxic”. Further, the values for the concentration for half-maximal inhibition (IC50) in [9], in assay [3] and in assay [4] were 11.8 µM, 14.5 µM and 12.5 µM, respectively. In [1], the inhibition of growth at 25 µM was 72%. In assay [13], the result was Active.
Consider `CCOC(=O)COn1c(C)[n+]([O-])c2ccccc21`, for which, in assay [6], the inhibition of growth at 100 µM was found to be 12%. Besides, the inhibition of growth at 25 µM in assay [1] worked out at 1%.
In the case of `CC1(C)[N+]([O-])=c2ccc(C3OCCO3)cc2=[N+]1[O-]`, the Activity stood at 100% in assay [5]; 100% in assay [7]; 100% in assay [8]; 28% in assay [2]; 50% in assay [11]. Besides, the IC50 in assay [9] was 14 µM; in assay [3], 20 µM; in [4], 22.7 µM. Besides, in [1], the inhibition of growth at 25 µM amounted to 59%. Further, the outcome in [13] was Active.
As to `Cc1n(O)c2ccc(Cl)cc2[n+]1[O-]`, in assay [6], the inhibition of growth at 100 µM came out at 8%. Besides, the inhibition of growth at 25 µM in assay [1] was found to be 0%.
For the compound `CC1(C)[N+]([O-])=c2ccccc2=[N+]1[O-]`, the Activity is 100% in [5]; 100% in [7]; 100% in assay [8]; 10% in assay [2]; below 50% in [10]; “Toxic” in assay [11]. Also, the IC50 in assay [9] is 14 µM; in assay [3], 9 µM; in [4], 4.3 µM. Also, the inhibition of growth at 25 µM in assay [1] was determined as 87%.
Take `Cc1n(O)c2ccccc2[n+]1[O-]`: the outcome in assay [5] and in assay [7] was inactive. Besides, the inhibition of growth at 100 µM in [6] came to 0%. Also, in [1], the inhibition of growth at 25 µM is 0%. In addition, the Activity in [8] is reported as 70%; in assay [2] it was 0%.
For the compound `Cc1ccc2c(c1)=[N+]([O-])C(C)(C)[N+]=2[O-]`, the Activity is 70% in [5]; 70% in assay [7]; 70% in assay [8]; 0% in assay [2]; below 50% in [10]; “Toxic” in assay [11]. Moreover, the IC50 in [9] came out at 13 µM; in assay [3] it was 13.5 µM; in assay [4] it was 5.1 µM. The inhibition of growth at 25 µM in [1] turned out to be 85%.
On to `Cc1ccc2c(c1)[n+]([O-])c(C)n2O`, for which the result in assay [5], in [7] and in [8] was inactive. Moreover, in assay [6], the inhibition of growth at 100 µM was found to be 0%. The inhibition of growth at 25 µM in assay [1] was 0%. The Activity in [2] is 0%.
For `Cc1n(O)c2ccc(Br)cc2[n+]1[O-]`, the inhibition of growth at 100 µM in assay [6] is 18%. The inhibition of growth at 25 µM in assay [1] was 0%.
On to `CN(C)c1ccc(C(=C2C=CC(=[N+](C)C)C=C2)c2ccc(N(C)C)cc2)cc1.[Cl-]` [GENTIAN VIOLET], for which, in [2], the Activity is reported as 100%.
For the compound `CC1CS(=O)(=O)CCN1/N=C/c1ccc([N+](=O)[O-])o1` (stereo not drawn) [NIFURTIMOX], the inhibition of growth at 25 µM in assay [1] is 93%.
In the case of `CCOC(=O)COn1c(C)[n+]([O-])c2cc(C)ccc21`, the inhibition of growth at 100 µM in assay [6] stood at 15%. For the same compound, the inhibition of growth at 25 µM in [1] amounted to 25%.
